Experimental data: ChEMBL document CHEMBL1155744, “Cytotoxic dolabellane diterpenes from the Formosan soft coral Clavularia inflata” (2001)
≈ marks a conversion by molar mass, not a printed value.

How the values were obtained:
Type in all cases: functional
Settings in all cases: read-out: ED50 (the source's name)
A549 = test: Cytotoxicity against human A549 cells
In short: (§1)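 Cell lines were obtained from the American Type Culture Collection. Cytotoxicity was tested in vitro, and values are reported as ED50 in µg/mL.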

HT-29 = test: Cytotoxicity against human HT-29 cells; in short: as §1
P388 = test: Cytotoxicity against mouse P388 cells
In short: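 Mouse lymphocytic leukemia P-388 cells were supplied by the Pezzuto laboratory at the University of Illinois at Chicago. Cytotoxicity was tested in vitro, and values are reported as ED50 in µg/mL.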

| Compound | EC50 (A549) [µg/mL] | EC50 (HT-29) [µg/mL] | EC50 (P388) [µg/mL] |
| --- | --- | --- | --- |
| C=C1CC/C=C(\C)CCC2=C(C(C)C)C(=O)C[C@@]2(C)CC1=O | > 50 | > 50 | 3.89 (≈ 12.9 µM) |
| C=C1CC/C=C(\C)CCC2=C(C(C)C)C(=O)C[C@@]2(C)C[C@H]1O (relative stereo) | 8.1 (≈ 26.8 µM) | 9.19 (≈ 30.4 µM) | 3.82 (≈ 12.6 µM) |
| C=C1CC[C@H]2O[C@@]2(C)C/C=C2/[C@@H](C(C)C)C(=O)C[C@]2(C)CC1=O (relative stereo) | 8.56 (≈ 27.1 µM) | 7.84 (≈ 24.8 µM) | 2.48 (≈ 7.84 µM) |
| C=C1CC[C@@H](OO)C(=C)CCC2=C(C(C)C)C(=O)C[C@@]2(C)CC1=O (relative stereo) | 0.57 (≈ 1.71 µM) | 0.31 (≈ 0.932 µM) | 0.052 (≈ 0.156 µM) |
| C=C1CC/C=C(\C)C/C=C2/[C@@H](C(C)C)C(=O)C[C@]2(C)CC1=O (relative stereo) | > 50 | 27.3 (≈ 90.9 µM) | 2.6 (≈ 8.65 µM) |
| C=C1CC/C=C(\C)C[C@H]2O[C@@]23[C@@H](C(C)C)C(=O)C[C@]3(C)CC1=O (relative stereo) | 7.74 (≈ 24.5 µM) | 6.39 (≈ 20.2 µM) | 3.83 (≈ 12.1 µM) |
